Results reported in ChEMBL document CHEMBL4689842, “EUbOPEN Chemogenomics Library wave 1” (2021).

Experiments:
Type in all cases: toxicity, cell-based
U2OS = experiment: Incucyte cell viability with U2OS; details: human, 10 µM, compound concentration 10 uM; further: filed as whole numbers so only -1 and 0 and 1 occur
Fibroblast = experiment: Multiplex assay against human fibroblast
Procedure, shortened: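 Values for tubulin, mitochondrial-mass and membrane-permeability phenotypes are per cents of cells with healthy nuclei. These cells were identified by CellPathfinder machine-learning gating of live cells that had been stained at seeding with Hoechst33342, BioTracker Green Microtubule Cytoskeleton Dye, MitoTracker Red and Annexin V Alexa Fluor 680 and imaged on a CQ1 microscope at 37°C and 5% CO2 after compound addition. The gating first set Hoechst high-intensity objects apart from normal cells, then split normal cells into healthy, pyknosed or fragmented nuclei, and pyknosed cells into mitotic or apoptotic.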

HEK-293T = experiment: Incucyte cell viability with HEK293T; details: human, 10 µM, compound concentration 10 uM; further: filed as whole numbers so only -1 and 0 and 1 occur
[1] = 0 h, replicate number 1, timepoint 0 hours
[2] = 6 h, replicate number 1, timepoint 6 hours
[3] = 12 h, replicate number 1, timepoint 12 hours
[4] = 18 h, replicate number 1, timepoint 18 hours
[5] = 24 h, replicate number 1, timepoint 24 hours
[6] = 12 h, 1 µM, compound concentration 1 uM, replicate 1
[7] = 12 h, 1 µM, compound concentration 1 uM, replicate 2
[8] = 12 h, 10 µM, compound concentration 10 uM, replicate 1
[9] = 12 h, 10 µM, compound concentration 10 uM, replicate 2
[10] = 24 h, 1 µM, compound concentration 1 uM, replicate 1
[11] = 24 h, 1 µM, compound concentration 1 uM, replicate 2
[12] = 24 h, 10 µM, compound concentration 10 uM, replicate 1
[13] = 24 h, 10 µM, compound concentration 10 uM, replicate 2

SMILES: N#Cc1cnc(Nc2cc(NC[C@H]3CNCCO3)c(C(F)(F)F)cn2)cn1 [SRA-737]
- Growth Rate (U2OS; [1]): 1
- Growth Rate (U2OS; 0 h, replicate number 2, timepoint 0 hours): 0
- Growth Rate (U2OS; [2]): 0
- Growth Rate (U2OS; [3]): 0
- Growth Rate (U2OS; [4]): 0
- Growth Rate (U2OS; [5]): 0
- Population Apoptotic (%) (Fibroblast; [6]): 65%
- Population Fragmented Nuclei (%) (Fibroblast; [6]): 23%
- Population Healthy Nuclei (%) (Fibroblast; [6]): 59%
- Population Hoechst High Intensity Objects (%) (Fibroblast; [6]): 13%
- Population Membrane Permeable-Phenotype (%) (Fibroblast; [6]): 9%
- Population Mitochondria Different-Phenotype (%) (Fibroblast; [6]): 1%
- Population Mitotic Cells (%) (Fibroblast; [6]): 34%
- Population Normal (%) (Fibroblast; [6]): 86%
- Population Tubulin-Different-Phenotype (%) (Fibroblast; [6]): 4%
- Total Cell Count (Fibroblast; [6]): 196
- Population Apoptotic (%) (Fibroblast; [7]): 37%
- Population Fragmented Nuclei (%) (Fibroblast; [7]): 60%
- Population Healthy Nuclei (%) (Fibroblast; [7]): 21%
- Population Hoechst High Intensity Objects (%) (Fibroblast; [7]): 35%
- Population Membrane Permeable-Phenotype (%) (Fibroblast; [7]): 10%
- Population Mitochondria Different-Phenotype (%) (Fibroblast; [7]): 0%
- Population Mitotic Cells (%) (Fibroblast; [7]): 62%
- Population Normal (%) (Fibroblast; [7]): 64%
- Population Pyknosed Nuclei (%) (Fibroblast; [7]): 17%
- Population Tubulin-Different-Phenotype (%) (Fibroblast; [7]): 0%
- Total Cell Count (Fibroblast; [7]): 71
- Population Apoptotic (%) (Fibroblast; [8]): 69%
- Population Fragmented Nuclei (%) (Fibroblast; [8]): 33%
- Population Healthy Nuclei (%) (Fibroblast; [8]): 53%
- Population Hoechst High Intensity Objects (%) (Fibroblast; [8]): 12%
- Population Membrane Permeable-Phenotype (%) (Fibroblast; [8]): 11%
- Population Mitochondria Different-Phenotype (%) (Fibroblast; [8]): 1%
- Population Mitotic Cells (%) (Fibroblast; [8]): 30%
- Population Normal (%) (Fibroblast; [8]): 87%
- Population Pyknosed Nuclei (%) (Fibroblast; [8]): 13%
- Population Tubulin-Different-Phenotype (%) (Fibroblast; [8]): 8%
- Total Cell Count (Fibroblast; [8]): 288
- Population Apoptotic (%) (Fibroblast; [9]): 28%
- Population Fragmented Nuclei (%) (Fibroblast; [9]): 58%
- Population Healthy Nuclei (%) (Fibroblast; [9]): 28%
- Population Hoechst High Intensity Objects (%) (Fibroblast; [9]): 34%
- Population Membrane Permeable-Phenotype (%) (Fibroblast; [9]): 7%
- Population Mitochondria Different-Phenotype (%) (Fibroblast; [9]): 35%
- Population Mitotic Cells (%) (Fibroblast; [9]): 71%
- Population Normal (%) (Fibroblast; [9]): 65%
- Population Pyknosed Nuclei (%) (Fibroblast; [9]): 14%
- Population Tubulin-Different-Phenotype (%) (Fibroblast; [9]): 21%
- Total Cell Count (Fibroblast; [9]): 76
- Population Apoptotic (%) (Fibroblast; [10]): 50%
- Population Fragmented Nuclei (%) (Fibroblast; [10]): 31%
- Population Healthy Nuclei (%) (Fibroblast; [10]): 56%
- Population Hoechst High Intensity Objects (%) (Fibroblast; [10]): 9%
- Population Membrane Permeable-Phenotype (%) (Fibroblast; [10]): 7%
- Population Mitochondria Different-Phenotype (%) (Fibroblast; [10]): 2%
- Population Mitotic Cells (%) (Fibroblast; [10]): 50%
- Population Normal (%) (Fibroblast; [10]): 90%
- Population Pyknosed Nuclei (%) (Fibroblast; [10]): 11%
- Population Tubulin-Different-Phenotype (%) (Fibroblast; [10]): 1%
- Total Cell Count (Fibroblast; [10]): 205
- Population Apoptotic (%) (Fibroblast; [11]): 42%
- Population Fragmented Nuclei (%) (Fibroblast; [11]): 63%
- Population Healthy Nuclei (%) (Fibroblast; [11]): 22%
- Population Hoechst High Intensity Objects (%) (Fibroblast; [11]): 24%
- Population Membrane Permeable-Phenotype (%) (Fibroblast; [11]): 9%
- Population Mitochondria Different-Phenotype (%) (Fibroblast; [11]): 9%
- Population Mitotic Cells (%) (Fibroblast; [11]): 57%
- Population Normal (%) (Fibroblast; [11]): 75%
- Population Pyknosed Nuclei (%) (Fibroblast; [11]): 14%
- Population Tubulin-Different-Phenotype (%) (Fibroblast; [11]): 18%
- Total Cell Count (Fibroblast; [11]): 65
- Population Apoptotic (%) (Fibroblast; [12]): 71%
- Population Fragmented Nuclei (%) (Fibroblast; [12]): 41%
- Population Healthy Nuclei (%) (Fibroblast; [12]): 48%
- Population Hoechst High Intensity Objects (%) (Fibroblast; [12]): 18%
- Population Membrane Permeable-Phenotype (%) (Fibroblast; [12]): 9%
- Population Mitochondria Different-Phenotype (%) (Fibroblast; [12]): 2%
- Population Mitotic Cells (%) (Fibroblast; [12]): 28%
- Population Normal (%) (Fibroblast; [12]): 81%
- Population Pyknosed Nuclei (%) (Fibroblast; [12]): 10%
- Population Tubulin-Different-Phenotype (%) (Fibroblast; [12]): 15%
- Total Cell Count (Fibroblast; [12]): 342
- Population Apoptotic (%) (Fibroblast; [13]): 28%
- Population Fragmented Nuclei (%) (Fibroblast; [13]): 59%
- Population Healthy Nuclei (%) (Fibroblast; [13]): 26%
- Population Hoechst High Intensity Objects (%) (Fibroblast; [13]): 27%
- Population Membrane Permeable-Phenotype (%) (Fibroblast; [13]): 15%
- Population Mitochondria Different-Phenotype (%) (Fibroblast; [13]): 30%
- Population Mitotic Cells (%) (Fibroblast; [13]): 71%
- Population Normal (%) (Fibroblast; [13]): 72%
- Population Pyknosed Nuclei (%) (Fibroblast; [13]): 14%
- Population Tubulin-Different-Phenotype (%) (Fibroblast; [13]): 30%
- Total Cell Count (Fibroblast; [13]): 68
- Growth Rate (HEK-293T; [1]): 0
- Growth Rate (HEK-293T; [2]): 0
- Growth Rate (HEK-293T; [3]): 0
- Growth Rate (HEK-293T; [4]): 0
- Growth Rate (HEK-293T; [5]): 0
